Consider one compound from ChEMBL document CHEMBL5143731, “N-Acylamino Saccharin as an Emerging Cysteine-Directed Covalent Warhead and Its Application in the Identification of Novel FBPase Inhibitors toward Glucose Reduction” (J Med Chem, 2022).

By half-life is commonly meant the time in which the quantity being followed falls by half. What is called IC50 is the concentration that gives 50% inhibition. By inhibition is commonly meant how much of the control response was suppressed.

For series [1], the system named is Mus musculus. Kind of series: Hypoglycemic activity in ICR mouse assessed as improvement in glucose tolerance at 10 to 30 mg/kg, ip administered 1 hr prior to oral glucose at 2 g/kg and measured after 0.25 hr by OGTT. As to conditions: dose 10-30 mg/kg.
For series [2], the system named is Hepatocyte. Kind of series: Cytotoxicity in ICR mouse serum starved primary hepatocytes assessed as reduction in cell viability at 50 to 300 uM. As to conditions: dose 50-300 µM. Format: toxicity, cell-based.
Series [3] is described as follows: Half life of the compound in GSH. The format is physicochemical. Conditions: GSH (glutathione). A digest of the protocol:
(§1)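 Electrophile (20 μmol) incubated at 37 °C either in pH 7.4 buffer, or in DMSO-d6/D2O (5:1), with or without glutathione. Decay followed by 1H NMR kinetics. First-order rate constant kpseudo-1st taken from ln[electrophile] versus time; t1/2 = 0.693/(60×k), in min.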

Series [4] is filed under the species Homo sapiens. The series is described as follows: Selectivity ratio of IC50 for human FBPase to IC50 for recombinant ALDOB (unknown origin). A digest of the protocol: (§2)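 Aldolase (ALDOA/B/C) IC50 by NADH-coupled assay: enzyme plus serial compound dilutions, 0.41 mM NADH and TPI in 0.1 M Tris pH 7.4/0.2 M K-acetate, 3 min at 37 °C. Started with FBP and […], A340 read every 30 s for 6 min. Ratios against the FBPase IC50 from malachite green phosphate assay (620 nm).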

For series [5], the system named is Mus musculus. The series is described as follows: Hypoglycemic activity in ICR mouse assessed as glucose lowering effect at 30 mg/kg, ip measured after 2 to 6 hrs. The format is functional, organism-based. As to conditions: time 2-6 hrs. A digest of the protocol:
(§3)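 Fasted (12 h) male ICR mice received one intraperitoneal dose in 10% ricinus oil/water vehicle; metformin 250 mg/kg served as control. Food was withheld. Tail blood glucose was read by glucometer at 0, 1, 2, 4 and 6 h.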

Series [6] concerns the target T1, Fructose-1,6-bisphosphatase 1 (Homo sapiens, UniProt P09467).
T1 sequence (P09467 whole entry): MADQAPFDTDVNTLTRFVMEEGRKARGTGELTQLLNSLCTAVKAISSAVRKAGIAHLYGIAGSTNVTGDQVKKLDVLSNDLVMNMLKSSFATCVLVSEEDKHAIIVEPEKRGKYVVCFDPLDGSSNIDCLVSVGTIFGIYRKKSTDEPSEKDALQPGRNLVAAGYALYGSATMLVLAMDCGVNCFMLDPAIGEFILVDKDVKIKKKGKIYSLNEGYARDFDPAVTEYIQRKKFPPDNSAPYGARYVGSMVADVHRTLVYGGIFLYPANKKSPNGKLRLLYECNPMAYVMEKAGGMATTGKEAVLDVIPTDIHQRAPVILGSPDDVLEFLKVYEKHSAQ
Kind of series: Inhibition of human FBPase expressed Escherichia coli BL21 in by malachite green dye based spectrophotometry. The method in brief: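 His-tagged human liver FBPase expressed in E. coli BL21(DE3) and purified by Ni affinity. Phosphate released from FBP complexed with ammonium molybdate/malachite green and read at 620 nm against a KH2PO4 standard curve (2−60 μM). Initial rates at saturating substrate, fixed effector and varied inhibitor fitted to the Hill equation for IC50.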

Series [7] deals with T2, Fructose-1,6-bisphosphatase 1 (Homo sapiens) (UniProt P09467).
T2 sequence (whole entry): T1 sequence (P09467 whole entry)
The series is described as follows: Inhibition of human FBPase in ICR mouse serum starved primary hepatocytes assessed as glucose lowering effect. Format: cell-based. Conditions: Hepatocyte, dose 50-300 µM. The method in brief:
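Primary mouse hepatocytes serum-starved overnight, then exposed in DMEM for 6 h to test compounds (50−300 μM), metformin 1 mM or saccharin 50 or 100 μM. Gluconeogenesis assessed as glucose in the culture medium. Mean ± SEM reported, Student's t-test versus vehicle.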

A short description of series [8]: Half life of the compound in buffer. The format is physicochemical. The method in brief: as §1
For series [9], the system named is Mus musculus. The series is described as follows: Hypoglycemic activity in 12 hrs fasted ICR mouse assessed as reduction in blood glucose AUC (0 to 6 hrs) at 10 mg/kg, ip measured after 6 hrs. Format: functional. Details: scale not given: the % may be the effect or the level left. The method in brief:
(§4)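 Male ICR mice (n = 4 per group), fasted 12 h with food withheld throughout. Single ip dose in 10% ricinus oil in water; vehicle and metformin 250 mg/kg as controls. Tail-vein glucose by glucometer at 0, 1, 2, 4 and 6 h; AUC over 0−6 h calculated.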

The species entered for series [10] is Homo sapiens. Kind of series: Selectivity ratio of IC50 for human FBPase to IC50 for human GAPDH. A digest of the protocol:
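Recombinant human GAPDH (His-tag, E. coli; 0.1 mg/mL final) preincubated 30 min with compound in 10 mM sodium pyrophosphate pH 8.5 at 37 °C. Started with arsenate, 4 mM NAD+ and 12 mM G3P; A340 at 4 min. Ratio taken against FBPase IC50 from the malachite green phosphate-release assay.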

The species named for series [11] is Homo sapiens. Kind of series: Selectivity ratio of IC50 for human FBPase to IC50 for recombinant ALDOA (unknown origin). The method in brief:
as §2

The test system of series [12] is Mus musculus. Kind of series: Hypoglycemic activity in 12 hrs fasted ICR mouse assessed as reduction in blood glucose AUC (0 to 2 hrs) at 30 mg/kg, ip measured after 2 hrs. Format: functional. Details: scale not given: the % may be the effect or the level left. A digest of the protocol:
(§5)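 OGTT: 12 h-fasted ICR mice (n = 6 per group) dosed ip (10 or 30 mg/kg in 10% ricinus oil/water), with vehicle and metformin 250 mg/kg controls, 1 h before oral glucose 2 g/kg. Tail blood glucose by glucometer at 0, 0.25, 0.5, 1, 1.5 and 2 h; AUC 0−2 h computed. Food withheld.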

Series [13] concerns Mus musculus. The series is described as follows: Hypoglycemic activity in 12 hrs fasted ICR mouse assessed as reduction in blood glucose AUC (0 to 2 hrs) at 10 mg/kg, ip measured after 2 hrs. The format is functional. Set-up: scale not given: the % may be the effect or the level left. The method in brief:
as §5

For series [14], the species on record is Homo sapiens. The series is described as follows: Selectivity ratio of IC50 for human FBPase to IC50 for recombinant ALDOC (unknown origin). A digest of the protocol:
as §2

In series [15] the target is Epidermal growth factor receptor (Homo sapiens) (UniProt P00533). Kind of series: Inhibition of EGFR (unknown origin) at 300 uM measured after 40 mins in presence of ATP by luminescence assay relative to control. A digest of the protocol:
(§6)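 Kinase reaction (50 μL): 40 mM Tris pH 7.4, 10 mM MgCl2, 0.1 mg/mL BSA, 1 mM DTT, 10 μM ATP, kinase and substrate, with 1% final DMSO. Run 40 min at 30 °C. Residual ATP read by Kinase-Glo Plus luminescence, inversely related to kinase activity.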

The target of series [16] is Tyrosine-protein kinase BTK (Homo sapiens) (UniProt Q06187). Kind of series: Inhibition of BTK (unknown origin) at 300 uM measured after 40 mins in presence of ATP by luminescence assay relative to control. A digest of the protocol: as §6
For series [17], the system named is Mus musculus. The series is described as follows: Hypoglycemic activity in 12 hrs fasted ICR mouse assessed as glucose lowering effect at 10 to 30 mg/kg, ip measured after 2 hrs. The format is functional, organism-based. As to conditions: dose 10-30 mg/kg. A digest of the protocol: as §3
In series [18] the test system is Mus musculus. Kind of series: Hypoglycemic activity in 12 hrs fasted ICR mouse assessed as reduction in blood glucose AUC (0 to 6 hrs) at 30 mg/kg, ip measured after 6 hrs. Format: functional. Details: scale not given: the % may be the effect or the level left. A digest of the protocol:
as §4

Series [19] in a line: Drug uptake in 12 hrs fasted ICR mouse assessed as plasma concentration at 30 mg/kg, ip measured after 6 hrs by LC-MS/MS analysis. Format: ADME, organism-based. As to conditions: in vivo. The method in brief:
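Plasma levels of parent and of released saccharin followed over 0−24 h after a single 30 mg/kg ip dose to 12 h-fasted male ICR mice. Plasma was obtained from K2EDTA blood (4 °C spin, stored at −70 °C) and measured by LC−MS/MS.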

Calls of active or inactive are those of the source. The rule behind the calls is not given here.

Sequence of Tyrosine-protein kinase BTK (Homo sapiens) (Q06187 whole entry): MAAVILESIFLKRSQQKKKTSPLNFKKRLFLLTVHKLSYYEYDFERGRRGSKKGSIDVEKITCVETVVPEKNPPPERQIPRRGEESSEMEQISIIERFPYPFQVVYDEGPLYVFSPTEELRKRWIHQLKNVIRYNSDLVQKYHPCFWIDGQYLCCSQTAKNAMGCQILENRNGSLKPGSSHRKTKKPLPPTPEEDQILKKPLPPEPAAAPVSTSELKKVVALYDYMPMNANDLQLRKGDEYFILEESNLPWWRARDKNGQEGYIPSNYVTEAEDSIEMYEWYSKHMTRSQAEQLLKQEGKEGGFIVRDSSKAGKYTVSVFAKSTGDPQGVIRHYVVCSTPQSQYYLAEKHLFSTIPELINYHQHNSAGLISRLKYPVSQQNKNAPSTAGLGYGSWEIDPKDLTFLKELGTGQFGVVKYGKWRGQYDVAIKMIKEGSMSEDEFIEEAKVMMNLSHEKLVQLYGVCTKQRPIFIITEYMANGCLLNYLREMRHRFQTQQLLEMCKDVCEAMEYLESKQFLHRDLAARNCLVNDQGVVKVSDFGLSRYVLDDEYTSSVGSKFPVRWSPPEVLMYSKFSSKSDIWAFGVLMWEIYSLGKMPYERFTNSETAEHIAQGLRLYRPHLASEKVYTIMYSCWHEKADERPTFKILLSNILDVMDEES
Sequence of Epidermal growth factor receptor (Homo sapiens) (P00533 whole entry): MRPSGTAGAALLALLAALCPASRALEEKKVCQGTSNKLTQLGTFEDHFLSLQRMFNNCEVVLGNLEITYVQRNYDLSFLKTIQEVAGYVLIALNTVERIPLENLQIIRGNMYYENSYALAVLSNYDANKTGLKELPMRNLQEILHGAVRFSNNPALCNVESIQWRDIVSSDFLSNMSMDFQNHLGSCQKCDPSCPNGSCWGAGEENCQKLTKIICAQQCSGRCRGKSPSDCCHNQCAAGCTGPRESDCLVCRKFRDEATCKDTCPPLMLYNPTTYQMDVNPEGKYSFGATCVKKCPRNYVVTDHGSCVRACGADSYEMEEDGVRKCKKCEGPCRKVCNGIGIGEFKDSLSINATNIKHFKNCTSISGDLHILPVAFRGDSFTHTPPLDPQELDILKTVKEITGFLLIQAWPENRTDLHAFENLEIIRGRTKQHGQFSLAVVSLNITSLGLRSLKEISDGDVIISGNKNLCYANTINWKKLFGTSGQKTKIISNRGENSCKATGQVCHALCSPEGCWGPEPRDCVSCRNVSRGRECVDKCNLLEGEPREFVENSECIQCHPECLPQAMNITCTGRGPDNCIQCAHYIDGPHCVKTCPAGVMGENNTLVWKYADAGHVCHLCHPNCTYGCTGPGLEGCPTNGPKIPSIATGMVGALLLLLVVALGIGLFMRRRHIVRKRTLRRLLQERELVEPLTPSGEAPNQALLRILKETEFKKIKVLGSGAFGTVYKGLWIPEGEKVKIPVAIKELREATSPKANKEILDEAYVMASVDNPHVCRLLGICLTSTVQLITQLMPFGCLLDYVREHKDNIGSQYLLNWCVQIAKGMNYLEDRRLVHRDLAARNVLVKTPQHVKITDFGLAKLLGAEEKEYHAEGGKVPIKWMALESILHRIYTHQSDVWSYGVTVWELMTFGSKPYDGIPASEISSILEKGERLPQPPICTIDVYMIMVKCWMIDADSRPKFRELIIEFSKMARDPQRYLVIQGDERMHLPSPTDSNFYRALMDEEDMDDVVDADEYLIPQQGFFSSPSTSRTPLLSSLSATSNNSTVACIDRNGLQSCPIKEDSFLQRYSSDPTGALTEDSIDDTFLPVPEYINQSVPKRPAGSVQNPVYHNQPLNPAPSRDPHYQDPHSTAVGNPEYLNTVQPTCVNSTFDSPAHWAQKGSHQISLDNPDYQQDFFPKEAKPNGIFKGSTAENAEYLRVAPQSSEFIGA

Turning to `O=C(NCc1ccccc1)N1C(=O)c2ccccc2S1(=O)=O`, the outcome in [1], in series [5] and in series [17] was Active. In addition, the Activity result in series [2] was “Non-Toxic”; in series [9], 15.3%; in series [12] it was 17.7%; in series [13], 20.2%; in [18], 42.4%. Moreover, the half-life in series [3] is 1.02 h; in series [8] it was greater than 167 h. The Ratio IC50 in [4], in series [10], in series [11] and in series [14] was greater than 25 in each case. In series [6], this compound registered an IC50 of 3.4 µM. For the same compound, the inhibition entry in series [7] is “Active”. For the same compound, the inhibition in [15] and in series [16] was less than 50% each time. Moreover, in [19], the Cp entry is on record as “Active”.
